Here are results for three compounds from PMC3182458 (Bioorganic & medicinal chemistry letters, 2008).

For orientation: EC50 means the midpoint of the concentration-response curve. Low values mean greater potency, high ones weaker potency.

Several values for one entry are separate records, joined by “and”; a condition that tells them apart may be missing. Identical values can stand only once. Entries after “also recorded” stand apart in the source; their conditions may differ.

A short description of data set [1]: stability in fortified liver microsome preparations. Format: in vitro ADME. The note with it: after 90 minutes, fortified liver microsomes.
The target of the next data set is human mGluR4 (Homo sapiens, UniProt Q14833). The data set is classed as cell-based.
human mGluR4, sequence (Q14833 33-912): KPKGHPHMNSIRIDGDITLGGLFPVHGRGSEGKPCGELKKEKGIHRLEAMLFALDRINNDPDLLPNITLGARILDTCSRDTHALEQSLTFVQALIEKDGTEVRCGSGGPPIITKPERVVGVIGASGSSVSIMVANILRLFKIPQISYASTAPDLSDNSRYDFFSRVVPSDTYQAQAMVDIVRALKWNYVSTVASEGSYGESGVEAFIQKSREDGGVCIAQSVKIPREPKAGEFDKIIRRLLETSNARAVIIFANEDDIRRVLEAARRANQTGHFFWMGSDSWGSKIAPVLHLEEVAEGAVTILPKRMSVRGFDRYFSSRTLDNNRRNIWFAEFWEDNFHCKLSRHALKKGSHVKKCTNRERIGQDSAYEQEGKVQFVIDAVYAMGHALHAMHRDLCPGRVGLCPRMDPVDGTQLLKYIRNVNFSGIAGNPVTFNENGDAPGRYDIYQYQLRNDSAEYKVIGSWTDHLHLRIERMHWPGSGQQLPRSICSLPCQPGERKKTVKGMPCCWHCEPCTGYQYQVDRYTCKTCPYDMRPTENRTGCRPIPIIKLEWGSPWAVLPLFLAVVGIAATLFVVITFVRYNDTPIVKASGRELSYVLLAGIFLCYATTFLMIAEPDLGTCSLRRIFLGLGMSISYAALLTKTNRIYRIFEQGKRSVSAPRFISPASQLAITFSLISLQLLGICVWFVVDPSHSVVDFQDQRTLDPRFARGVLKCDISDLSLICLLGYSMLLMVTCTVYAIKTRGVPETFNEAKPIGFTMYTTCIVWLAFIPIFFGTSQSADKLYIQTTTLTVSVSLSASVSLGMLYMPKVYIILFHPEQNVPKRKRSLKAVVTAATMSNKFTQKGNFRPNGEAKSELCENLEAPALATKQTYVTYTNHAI
The target in the next data set is rat mGluR1 (Rattus norvegicus, UniProt P23385). Nature of the data set: calcium fluorescence counterscreen in rat mGluR1/BHK cells. The data set is classed as cell-based. The essentials: (§1)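 Calcium mobilization in rat receptor lines: mGluR1/BHK plated at 20,000 cells/well, mGluR5/HEK at 15,000 cells/well, in DMEM with 10% dialyzed FBS and 20 mM HEPES. […] Test compound run as a 10-point curve from 30 µM final, 1:3 dilutions. Maximum fluorescence of the EC20 and EC80 peaks is expressed versus control.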
rat mGluR1, sequence (P23385 19-1199): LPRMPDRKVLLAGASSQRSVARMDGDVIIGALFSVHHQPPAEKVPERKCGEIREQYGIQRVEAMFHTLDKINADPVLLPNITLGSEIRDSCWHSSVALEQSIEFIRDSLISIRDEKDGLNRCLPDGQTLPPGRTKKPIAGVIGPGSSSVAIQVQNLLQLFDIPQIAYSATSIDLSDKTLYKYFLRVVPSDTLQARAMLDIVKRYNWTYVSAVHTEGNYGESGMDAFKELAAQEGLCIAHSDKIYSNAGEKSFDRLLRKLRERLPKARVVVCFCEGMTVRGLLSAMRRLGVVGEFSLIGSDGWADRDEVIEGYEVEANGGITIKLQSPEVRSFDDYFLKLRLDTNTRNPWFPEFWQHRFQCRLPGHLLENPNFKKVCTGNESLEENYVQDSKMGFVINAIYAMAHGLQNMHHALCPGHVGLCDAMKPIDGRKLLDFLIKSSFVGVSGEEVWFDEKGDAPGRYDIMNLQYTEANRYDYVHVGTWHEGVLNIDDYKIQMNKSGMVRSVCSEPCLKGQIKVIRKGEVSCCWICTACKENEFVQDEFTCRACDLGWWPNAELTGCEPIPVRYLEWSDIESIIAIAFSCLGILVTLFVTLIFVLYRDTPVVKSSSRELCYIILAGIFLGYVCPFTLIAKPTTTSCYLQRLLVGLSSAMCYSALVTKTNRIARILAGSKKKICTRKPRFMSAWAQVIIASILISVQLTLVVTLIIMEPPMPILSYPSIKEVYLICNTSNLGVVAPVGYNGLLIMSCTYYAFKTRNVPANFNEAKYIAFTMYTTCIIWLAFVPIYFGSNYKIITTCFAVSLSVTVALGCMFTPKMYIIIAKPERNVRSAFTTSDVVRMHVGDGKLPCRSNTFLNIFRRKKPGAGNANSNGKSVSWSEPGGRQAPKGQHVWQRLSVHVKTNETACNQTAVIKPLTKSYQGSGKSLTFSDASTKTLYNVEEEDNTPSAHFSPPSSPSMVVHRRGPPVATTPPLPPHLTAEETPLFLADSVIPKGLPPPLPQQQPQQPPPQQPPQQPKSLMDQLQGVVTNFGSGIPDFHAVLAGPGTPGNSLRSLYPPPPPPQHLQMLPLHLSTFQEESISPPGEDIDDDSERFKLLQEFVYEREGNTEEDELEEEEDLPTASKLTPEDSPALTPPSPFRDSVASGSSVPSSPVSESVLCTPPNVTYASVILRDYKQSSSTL

The next data set has as its system rat mGluR5. Nature of the data set: calcium fluorescence counterscreen in rat mGluR5/HEK cells. Format: cell-based. An outline of the steps: as §1
Background: Counterscreens check selectivity or assay interference.

The conditions of data set [2]: cited from earlier work.

In the case of `Cc1ccc(-n2ncc3c(N4CCCC(C)C4)ncnc32)c(C)c1` (centres unmarked) [Compound 7, 1-(2,4-dimethylphenyl)-4-(3-methylpiperidin-1-yl)-1H-pyrazolo[3,4-d]pyrimidine], the parent compound remaining in data set [1] is recorded as 9%. The same compound yielded an EC50 at human mGluR4 of roughly 5 µM. Further, the “effect on the glutamate max (maximal response)” value on human mGluR4 (compound at 30 µM) was “no increase in the glutamate max”. Also, the “Fold shift (leftward shift of the glutamate response curve)” value at human mGluR4 (compound at 30 µM, HTS stock of 7) is 27.2(±8.5) fold and 27.2 fold. Moreover, the “potentiation of an EC20 of glutamate in the HTS campaign” value at human mGluR4 (mGluR4/Gqi5 CHO cells, HTS) is listed as “Concentration-dependent potentiation”. Also, the “effect on mGluR4 in the absence of glutamate” value at human mGluR4 (no glutamate) was “does not activate mGluR4”. The “mode of action at mGluR1” value at rat mGluR1 was “full antagonist”. Moreover, the “selectivity versus mGluR5” value in the data set on rat mGluR5 is listed as “selective versus mGluR5”.

Take `N[C@@H](CCP(=O)(O)O)C(=O)O` [L-AP4, L-(+)-2-amino-4-phosphonobutryic acid]: in data set [2], the CNS penetration result is reported as “limited CNS penetration”.

Turning to `O=C(Nc1ccccc1)[C@]12C[C@H]1/C(=N\O)c1ccccc1O2` [(−)-PHCCC, reference compound], the “effect on the glutamate max (maximal response)” value on human mGluR4 (compound at 30 µM) is “elevation in the glutamate max; also recorded: increases maximal response”. Besides, the brain penetration entry in data set [2] is “limited brain penetration”.
